The list is not random: actives were taken first. Their share in the collection is about 9.4%.
CSC inhib: cancer stem cell viability inhibitors, primary screen, luminescence; cancer stem cell-like cells viability; inhibition, % at 7.5 µM; actives 1.1% (n = 300,000); AID 2717, 2010; in the data active = inhibition above about 75%; tested in HMLE shEcad cells
Lmaj promast: Leishmania major promastigote growth inhibition, primary screen. Leishmania major promastigotes, resazurin fluorescence viability. inhibition, % at 10 µM. actives 9% (n = 200,000); in the data active = inhibition above about 50%;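 also: promastigotes grown with compound for 44 hours at 28 °C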
Mdm2-MdmX inh: inhibitors of human Mdm2-MdmX association, primary screen, cell-based, luminescence, split luciferase, SaOS-2, uHTS | Protein Mdm4 (Homo sapiens) + E3 ubiquitin-protein ligase Mdm2 (Homo sapiens), … | SaOS-2 split-luciferase Mdm2/MdmX complementation | inhibition, % at 8 µM | actives 3% (n = 330,000) | AID 485346, 2010;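 active = inhibition of at least 50% at 8 µM in the primary screen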
SKKanGAS inh: S. pyogenes SKKanGAS growth inhibitors in kanamycin, primary screen, streptokinase expression inhibitor project, SKKanGAS strain, BacTiter-Glo luminescence | inhibition, % at 7.5 µM | actives 1.3% (n = 300,000) | 6 h;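 active = mean replicate score, as percent of positive control median, at least 50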;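 also: strain carries kanamycin resistance gene driven by streptokinase promoter and grows in 40 µg/ml kanamycin; loss of luminescence reflects streptokinase promoter inhibition or plain growth inhibition; 0% = median of DMSO wells and 100% = positive control at its reference dose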
Beta apoptosis: inhibitors of cytokine-induced beta cell apoptosis, primary screen, luminescence; INS-1E cytokine-induced death, ATP luminescence, 48 h; percent of positive-control rescue, neutral wells zero; protection from apoptosis, % (concentration not given with the values); actives 0.8% (n = 300,000);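 active = Every replicate reaches about 75%, or at least half do and their mean reaches it too, limit read from the data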;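 also: 0% = cytokine-treated negative control wells and 100% = positive control rescue; higher means more ATP so stronger rescue from cytokine killing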
T cruzi repl: inhibitors of intracellular T. cruzi growth, primary screen, luminescence, NIH3T3 host cells; inhibition, % (no concentration beside the values); T. cruzi beta-gal in NIH3T3, 90 h; actives 1.4% (n = 300,000);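 active = mean inhibition across valid replicates above about 55%, limit read from the data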;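 also: signal also drops with host cell toxicity which is not excluded here; 0% = plate median of DMSO wells and 100% = zero luminescence signal; higher percent means less beta-gal luminescence so fewer parasites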
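System – NIH/3T3 host cells with β-galactosidase reporter T. cruzi · Doses – single 50 nL compound addition per well in DMSO · Reagent – 5000 T. cruzi trypomastigotes/well · Medium – Low-serum DMEM with 2% FBS · Timing – ≥90 h infection period, 3 h prior cell attachment · Evaluation – parasite load inhibition, % · Technique – GalScreen luminescence, 60 min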
The depositor's hits bear a star; u = inconclusive; x = no result shown; + = active, no number.

SMILES	CSC inhib	Lmaj promast	Mdm2-MdmX inh	SKKanGAS inh	Beta apoptosis	T cruzi repl
C=CCn1c(SC(C)C(N)=O)nc2sc(CC)cc2c1=O (stereo not given)	x	18.2	19.4	3.0	-1.6	-23.7
O=C(CSc1n[nH]c(-c2ccccc2Cl)n1)NCc1cccc(C(=O)O)c1	8.6	-9.3	0.9	0.7	-8.5	-31.1
Cc1ccc(N2CCN(CC(O)COc3ccc([N+](=O)[O-])cc3)CC2)cc1 (stereo not given)	-5.0	96.9*	12.9	5.2	4.4	6.5
COc1ccc(OC)c(-c2cc(C(F)(F)F)c3c(n2)sc2c(O)cc(=O)[nH]c23)c1	0.8	-1.2	21.6	81.5*	2.8	-4.4
CCS(=O)(=O)Nc1ccc(C2=NN(C(=O)c3ccco3)C(c3ccc(C)cc3)C2)cc1 (stereo not given)	-6.7	73.9*	-1.8	6.6	8.0	17.7
COc1nc(-c2ccccc2Cl)ccc1C#N	12.9	1.5	-1.2	-5.6	-2.7	-0.2
CC(C)(C)C(=O)NC(=S)NNC(=O)c1ccc(Cl)cc1Cl	18.0	-7.2	15.9	73.3*	29.8	15.3
CCCCn1c(=O)[nH]c(=O)c2c1nc(-c1ccc(C)c([N+](=O)[O-])c1)n2CC	-4.8	98.6*	37.1	4.9	14.9	-17.2
CCOC(=O)C1(CCCc2ccccc2)CCN(Cc2cnc(C)s2)CC1	-12.5	77.4*	13.4	-3.4	47.9	31.1
CCCNC(=O)CNC(=S)N(Cc1cc(OC)c(OC)c(OC)c1)C1CCCC1	-17.3	54.0*	27.7	-7.3	-1.1	-1.0
Cc1ccc(Cn2c(CN3CCN(C(=O)c4ccco4)CC3)nc3c2c(=O)n(C)c(=O)n3C)cc1	2.6	78.1*	9.6	9.8	3.3	-2.7
Oc1c(N=NC(=S)Nc2ccccc2F)c2ccccc2n1Cc1ccccc1	x	95.6*	41.1	u	40.7	51.1
CC1(c2nnc(Cc3ccccc3)o2)CC(c2cccnc2)=NO1 (stereo not given)	-17.3	x	19.4	14.6	-7.4	-9.0
COc1ccccc1Nc1nnc(SCC(=O)NC2CC2)s1	x	x	-22.6	x	1.0	x
O=C(Nc1ccc(Cc2ccncc2)cc1)C1CCC(N2C(=O)C3CC=CCC3C2=O)CC1 (stereo not given)	-9.1	-4.8	27.6	3.0	-1.3	15.7
CCOC(=O)c1c(NC(=O)CCC(=O)N2CCOCC2)sc2c1CC(C)(C)OC2	-3.7	97.3*	12.5	8.9	-6.8	-9.5
CCOc1ccccc1/C=N/NC(=O)CSc1n[nH]c(=O)[nH]c1=O	-9.3	-1.1	-32.0	2.1	-4.5	-13.9
COc1ccc(/C=N/NC(=O)c2nn(-c3ccc(Cl)cc3)c(=O)c3c(N)scc23)cc1	-7.5	69.2*	-1.8	11.6	4.8	-7.7
O=c1nc(N/N=C/c2ccccn2)cn[nH]1	81.9*	97.5*	11.2	-6.8	60.6	-19.6
CSc1cccc(CN2CCC(CCC(=O)NC3CC3)CC2)c1	19.7	x	-29.6	4.1	-3.3	14.7
Cc1ccc(NC(=O)CCN2CC(C)OC(C)C2)cc1 (stereo not given)	-21.0	x	20.2	-2.7	-2.9	-12.0
COc1ccccc1OCCCn1c(C)c(C#N)c2ccccc21	-7.9	18.1	-10.3	61.8*	0.8	25.2
Cc1ccc(C(=O)c2cn(-c3ccc(F)c(Cl)c3)nn2)cc1	-0.6	-3.1	38.6	5.8	-8.1	-3.3
COc1ccc(C2=Nn3c(nnc3-c3ccccc3C(F)(F)F)SC2)cc1OC1CCOC1 (stereo not given)	11.8	x	34.3	x	5.9	x
CCCCCCCCCCC(=O)NNC(=O)c1c(O)c2ccccc2n(CC)c1=O	-11.6	6.7	14.3	100.8*	-1.8	-12.6
SMILES	CSC inhib	Lmaj promast	Mdm2-MdmX inh	SKKanGAS inh	Beta apoptosis	T cruzi repl
CCC(=O)c1ccc(OCC(=O)OC(C)C(=O)NCc2ccc3c(c2)OCO3)cc1 (stereo not given)	x	x	-10.8	33.1	2.9	-4.8
Cc1ccc(C2CC(c3ccc(NS(C)(=O)=O)cc3)=NN2C(=O)c2ccco2)cc1 (stereo not given)	10.1	-4.5	6.1	5.3	12.4	3.2
CCOC(=O)C1(CCCc2ccccc2)CCN(CCCn2cccn2)CC1	x	76.4*	14.0	5.3	1.7	-16.5
O=C(N/N=C\c1ccc(Cl)cc1Cl)c1sccc1-n1cccc1	11.2	99.9*	16.6	3.3	-0.7	0.3
O=C1N/C(=C\c2ccc(O)cc2)C(O)=C1C=NCc1ccccc1	50.9	-0.4	10.1	3.4	-3.4	-6.6
COCCC(=O)N1CCc2c([nH]c3ccccc23)C1C(C)(C)C (stereo not given)	2.3	-7.8	-3.7	-9.6	-1.5	-7.2
COc1cc(/C=N/NC(=O)c2cccnc2)ccc1OS(=O)(=O)c1cc(C)ccc1C	19.0	97.0*	x	2.9	0.0	-13.4
Cc1cc(C)c2sc(N(CCCN(C)C)C(=O)c3ccc(Br)s3)nc2c1	10.6	54.5*	39.8	4.6	-3.1	52.6
COc1ccccc1NC(=O)c1ccc(NC(=O)Cc2n[nH]c(=O)c3ccccc23)cc1	-3.2	x	19.7	-2.1	8.6	-9.3
CN1CCN(CCC(=O)N/N=C/c2cc([N+](=O)[O-])ccc2O)CC1	-6.7	99.9*	-2.6	7.9	2.4	1.8
COc1ccc(N(C(=O)/C=C/c2ccc(OC)c(OC)c2)C2=CC3CCC(C2)N3C)cc1 (stereo not given)	-2.9	100.0*	13.2	-3.3	-3.0	7.4
c1ccc(Nc2ccccc2Nc2ccccn2)nc1	x	25.9	-6.4	-11.4	-2.5	8.3
Cc1ccc(C(=O)CCC(=O)NNC(=O)c2ccccc2O)cc1	x	x	33.8	x	-0.6	x
O=C(N/N=C/c1cccc(Oc2ccccc2)c1)c1cccc(Br)c1	68.3	95.0*	18.1	5.9	5.2	-47.4
Cc1cccc(C)c1OCC(O)CN1CCN(c2ccccc2)CC1 (stereo not given)	10.1	15.3	-17.5	5.8	1.0	22.4
NC(=O)c1cc(C(=O)c2ccccc2Cl)c[nH]1	-10.2	4.7	17.9	2.3	-4.7	-21.2
CCCC(=O)Nc1cc(-c2cn3cccnc3n2)ccc1OC	0.9	63.0*	-20.6	0.4	-2.1	-0.2
Cc1cccc2c(C(=O)O)c3cccc(C)c3nc12	-5.6	x	29.5	-4.1	-3.9	-17.1
O=C(CCN1CCCCC1)c1ccccc1	8.4	73.7*	-1.5	4.0	-6.6	-25.5
N#C/C(=C/c1ccc(N2CCCCCC2)o1)c1cccc(F)c1	x	20.2	49.6	-3.8	9.9	66.4*
CN1/C(=C\C(=O)Nc2ccc(Cl)cc2)C(C)(C)c2ccccc21	61.2	16.8	9.3	69.4*	-2.4	14.3

Bioassay records (PubChem)
